Measured values as given in ChEMBL document CHEMBL4393684, “Benzoic acid-derived nitrones: A new class of potential acetylcholinesterase inhibitors and neuroprotective agents” (Eur J Med Chem, 2019).
The source made the active and inactive calls. No cut-off for these calls is given here.

What was measured:
[1] = molecular target: Cholinesterase (Equus caballus) (UniProt P81908); experiment: Inhibition of equine serum BChE using butyrylthiocholine iodide as substrate at 50 uM incubated for 5 mins followed by substrate addition measured for 5 mins by Ellman's method
Sequence of Cholinesterase (Equus caballus) (P81908 whole entry): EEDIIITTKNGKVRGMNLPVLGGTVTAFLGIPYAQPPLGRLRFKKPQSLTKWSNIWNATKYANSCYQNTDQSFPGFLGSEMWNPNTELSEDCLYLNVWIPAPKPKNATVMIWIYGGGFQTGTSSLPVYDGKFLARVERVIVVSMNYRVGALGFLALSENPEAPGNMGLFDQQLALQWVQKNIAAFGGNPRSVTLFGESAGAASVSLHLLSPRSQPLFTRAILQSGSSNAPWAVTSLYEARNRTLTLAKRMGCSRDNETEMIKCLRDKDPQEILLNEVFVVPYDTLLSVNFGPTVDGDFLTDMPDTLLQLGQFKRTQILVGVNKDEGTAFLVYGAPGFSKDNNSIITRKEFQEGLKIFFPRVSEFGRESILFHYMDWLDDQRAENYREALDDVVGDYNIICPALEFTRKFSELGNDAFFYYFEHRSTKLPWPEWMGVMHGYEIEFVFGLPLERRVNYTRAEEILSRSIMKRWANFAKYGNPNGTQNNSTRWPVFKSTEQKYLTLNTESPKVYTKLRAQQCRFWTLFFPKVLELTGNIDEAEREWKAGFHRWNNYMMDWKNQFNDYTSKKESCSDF
Method in brief: (§1)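 Ellman's colorimetric method. AChE came from Electrophorus electricus and BChE from equine serum. Compounds were tested up to 50 μM, the highest concentration.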

SH-SY5Y [2] = experiment: Cytotoxicity against human SH-SY5Y cells assessed as reduction in cell viability at 1 to 50 uM incubated for 24 hrs by MTT assay; type: cell-based
Method in brief: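 Differentiated human SH-SY5Y neuroblastoma cells were exposed in culture medium to 1, 10 and 50 μM for 24 h. Viability was read as metabolic activity by MTT reduction. Untreated cells served as control, and results are mean % of untreated controls ± SEM (n = 4).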

HepG2 = experiment: Cytotoxicity against human HepG2 cells assessed as reduction in cell viability at 1 to 50 uM incubated for 24 hrs by resazurin dye based fluorescence assay; settings: hepg2, 24 h
Method in brief: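 HepG2 hepatocellular carcinoma cells were exposed in culture medium to 1, 10 and 50 μM. Viability was measured as metabolic activity by resazurin reduction. Results are mean % of untreated control cells ± SEM (n = 4).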

[3] = molecular target: Acetylcholinesterase (Electrophorus electricus) (UniProt O42275); experiment: Inhibition of electric eel AChE using acetylthiocholine iodide as substrate at 50 uM incubated for 5 mins followed by substrate addition measured for 5 mins by Ellman's method; method in brief: as §1
Sequence of Acetylcholinesterase (Electrophorus electricus) (O42275 24-633 limits assumed): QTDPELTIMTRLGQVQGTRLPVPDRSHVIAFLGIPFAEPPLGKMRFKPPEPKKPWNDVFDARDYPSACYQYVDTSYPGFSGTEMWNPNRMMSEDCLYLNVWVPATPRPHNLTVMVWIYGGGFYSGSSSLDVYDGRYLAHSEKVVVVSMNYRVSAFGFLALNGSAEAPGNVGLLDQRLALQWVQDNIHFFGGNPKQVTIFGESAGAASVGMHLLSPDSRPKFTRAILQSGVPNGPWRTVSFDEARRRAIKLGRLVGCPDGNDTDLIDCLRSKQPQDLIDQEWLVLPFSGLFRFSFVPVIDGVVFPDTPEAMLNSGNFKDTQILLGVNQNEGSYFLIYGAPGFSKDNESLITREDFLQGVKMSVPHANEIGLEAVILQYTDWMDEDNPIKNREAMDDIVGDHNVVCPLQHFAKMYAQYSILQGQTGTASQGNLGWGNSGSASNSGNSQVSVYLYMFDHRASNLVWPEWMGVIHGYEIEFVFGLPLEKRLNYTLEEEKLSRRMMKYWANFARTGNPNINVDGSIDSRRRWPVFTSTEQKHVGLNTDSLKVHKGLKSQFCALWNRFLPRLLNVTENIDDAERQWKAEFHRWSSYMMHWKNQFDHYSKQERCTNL

[4] = molecular target: Acetylcholinesterase (Electrophorus electricus) (UniProt O42275); experiment: Noncompetitive inhibition of electric eel AChE assessed as effect on Km of substrate at 5 to 20 uM using acetylthiocholine iodide as substrate incubated for 5 mins followed by substrate addition measured for 5 mins by double reciprocal Lineweaver-Burk plot analysis
[5] = molecular target: Acetylcholinesterase (Electrophorus electricus) (UniProt O42275); experiment: Noncompetitive inhibition of electric eel AChE assessed as decrease in Vmax for substrate at 5 to 20 uM using acetylthiocholine iodide as substrate incubated for 5 mins followed by substrate addition measured for 5 mins by double reciprocal Lineweaver-Burk plot analysis
Acetylcholinesterase = Acetylcholinesterase (Electrophorus electricus, UniProt O42275); experiment: Inhibition of electric eel AChE assessed as inhibition constant using acetylthiocholine iodide as substrate pretreated for 5 mins followed by substrate addition measured for 5 mins by Dixon plot analysis
Sequence of Acetylcholinesterase (O42275 whole entry): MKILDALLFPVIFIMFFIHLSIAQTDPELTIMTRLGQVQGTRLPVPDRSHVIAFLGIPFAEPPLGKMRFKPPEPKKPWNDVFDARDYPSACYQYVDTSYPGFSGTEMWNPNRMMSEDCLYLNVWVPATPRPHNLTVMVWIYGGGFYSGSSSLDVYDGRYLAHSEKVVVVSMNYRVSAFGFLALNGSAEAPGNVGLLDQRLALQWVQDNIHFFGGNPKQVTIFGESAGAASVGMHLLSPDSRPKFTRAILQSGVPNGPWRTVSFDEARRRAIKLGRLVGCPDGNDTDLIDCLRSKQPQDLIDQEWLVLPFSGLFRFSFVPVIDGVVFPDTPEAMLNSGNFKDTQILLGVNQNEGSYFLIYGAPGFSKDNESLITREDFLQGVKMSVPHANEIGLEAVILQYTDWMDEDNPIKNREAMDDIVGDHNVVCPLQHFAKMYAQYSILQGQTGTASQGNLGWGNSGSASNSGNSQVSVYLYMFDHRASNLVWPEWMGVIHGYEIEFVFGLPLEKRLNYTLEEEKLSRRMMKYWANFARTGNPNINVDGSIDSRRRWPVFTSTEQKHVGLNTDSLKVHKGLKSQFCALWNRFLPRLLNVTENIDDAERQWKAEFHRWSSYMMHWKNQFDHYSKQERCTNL

SH-SY5Y [6] = experiment: Neuroprotective activity against DOX-induced oxidative stress in human SH-SY5Y cells assessed as metabolic stability at 10 to 100 uM incubated for 24 hrs by resazurin dye based fluorescence assay relative to control; type: functional
Method in brief: (§2)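 Differentiated SH-SY5Y cells were given test compounds at 10, 50 and 100 μM. Two protocols were used: 24 h compound pre-incubation then stressor, or stressor first then 24 h compound. Stressors were H2O2 1 mM, t-BHP 200 μM, ROT/AA 1 μM or DOX 1 μM, each for 4 h. Resazurin reduction was read as % of untreated control, four independent experiments, one-way ANOVA.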

SH-SY5Y [7] = experiment: Neuroprotective activity against ROT/AA-induced oxidative stress in human SH-SY5Y cells assessed as metabolic stability at 10 to 100 uM incubated for 24 hrs by resazurin dye based fluorescence assay relative to control; type: functional; method in brief: as §2
SH-SY5Y [8] = experiment: Neuroprotective activity against t-BHP-induced oxidative stress in human SH-SY5Y cells assessed as metabolic stability at 10 to 100 uM incubated for 24 hrs by resazurin dye based fluorescence assay relative to control; type: functional; method in brief: as §2
SH-SY5Y [9] = experiment: Neuroprotective activity against H2O2-induced oxidative stress in human SH-SY5Y cells assessed as metabolic stability at 10 to 100 uM incubated for 24 hrs by resazurin dye based fluorescence assay relative to control; type: functional; method in brief: as §2
SH-SY5Y [10] = experiment: Neuroprotective activity against t-BHP-induced oxidative stress in human SH-SY5Y cells assessed as metabolic stability incubated for 24 hrs by resazurin dye based fluorescence assay relative to control; type: functional, cell-based; method in brief: as §2
[11] = molecular target: Acetylcholinesterase (Electrophorus electricus) (UniProt O42275); experiment: Mixed inhibition of electric eel AChE assessed as decrease in Vmax of substrate at 7.5 to 30 uM using acetylthiocholine iodide as substrate incubated for 5 mins followed by substrate addition measured for 5 mins by double reciprocal Lineweaver-Burk plot analysis
[12] = molecular target: Acetylcholinesterase (Electrophorus electricus) (UniProt O42275); experiment: Mixed inhibition of electric eel AChE assessed as decrease in Km of substrate at 7.5 to 30 uM using acetylthiocholine iodide as substrate incubated for 5 mins followed by substrate addition measured for 5 mins by double reciprocal Lineweaver-Burk plot analysis

SMILES	inhibition [1]	Activity (SH-SY5Y [2])	Activity (HepG2)	inhibition [3]	other results
COc1ccc(C(=O)NCCCCC/C=[N+](\[O-])C(C)(C)C)cc1	inactive	Non-Toxic	Non-Toxic		
COc1cc(C(=O)NCCCCCCC/C=[N+](\[O-])C(C)(C)C)cc(OC)c1OC	inactive	Non-Toxic	Non-Toxic		
COc1ccc(C(=O)NCCCCC/C=[N+](\[O-])C2CCCCC2)cc1	inactive	Non-Toxic	Non-Toxic	inactive	
COc1ccc(C(=O)NCCCCC/C=[N+](\[O-])Cc2ccccc2)cc1OC	inactive	Non-Toxic	Non-Toxic	inactive	
COc1cc(C(=O)NCCCCCCCCC/C=[N+](\[O-])C(C)(C)C)cc(OC)c1OC	inactive	Non-Toxic	Non-Toxic		
COc1cc(C(=O)NCCCCC/C=[N+](\[O-])Cc2ccccc2)cc(OC)c1OC	inactive	Non-Toxic	Non-Toxic	inactive	
COc1cc(C(=O)NCCCCC/C=[N+](\[O-])C2CCCCC2)cc(OC)c1OC	inactive	Non-Toxic	Non-Toxic	inactive	
COc1ccc(C(=O)NCCCCC/C=[N+](\[O-])Cc2ccccc2)cc1	inactive	Non-Toxic	Non-Toxic	inactive	
O=C(NCCCCC/C=[N+](\[O-])C1CCCCC1)c1ccccc1	inactive	Non-Toxic	Non-Toxic	inactive	
COc1ccc(C(=O)NCCCCCCCCC/C=[N+](\[O-])C(C)(C)C)cc1OC	inactive	Non-Toxic	Non-Toxic		
COc1ccc(C(=O)NCCCCCCC/C=[N+](\[O-])C(C)(C)C)cc1OC	inactive	Non-Toxic	Non-Toxic		
COc1ccc(C(=O)NCCCCC/C=[N+](\[O-])C(C)(C)C)cc1OC	inactive	107 to 122%	Non-Toxic		inhibition [4]: Active; inhibition [5]: Active; Ki (Acetylcholinesterase): 5.2 µM; Activity (SH-SY5Y [6]): 32.9%; Activity (SH-SY5Y [7]): 20.7%; Activity (SH-SY5Y [8]): 44.3%; Activity (SH-SY5Y [9]): 50.3%; Activity (SH-SY5Y [10]): Dose-dependent effect
O=C(NCCCCC/C=[N+](\[O-])Cc1ccccc1)c1ccccc1	inactive	Non-Toxic	Non-Toxic	inactive	
COc1ccc(C(=O)NCCCCC/C=[N+](\[O-])C2CCCCC2)cc1OC	inactive	Non-Toxic	Non-Toxic	inactive	
COc1cc(C(=O)NCCCCC/C=[N+](\[O-])C(C)(C)C)cc(OC)c1OC	inactive	107 to 122%	Non-Toxic		inhibition [11]: Active; inhibition [12]: Active; Activity (SH-SY5Y [6]): inactive; Activity (SH-SY5Y [7]): inactive; Activity (SH-SY5Y [8]): inactive; Activity (SH-SY5Y [9]): inactive
COc1cccc(C(=O)NCCCCC/C=[N+](\[O-])C(C)(C)C)c1	inactive	Non-Toxic	Non-Toxic		
COc1cccc(C(=O)NCCCCC/C=[N+](\[O-])C2CCCCC2)c1	inactive	Non-Toxic	Non-Toxic	inactive	
COc1cccc(C(=O)NCCCCC/C=[N+](\[O-])Cc2ccccc2)c1	inactive	Non-Toxic	Non-Toxic	inactive	
CC(C)(C)/[N+]([O-])=C/CCCCCNC(=O)c1ccccc1	inactive	Non-Toxic	Non-Toxic	inactive	
